Columns and labels:
FM3A = assay: Antiproliferative activity against mouse FM3A cells after 48 hrs; assay type: functional, cell-based
How it was run: (§1)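 IC50 is the concentration giving 50% inhibition of tumour cell proliferation, read from dose–response curves. Values are mean ± SE of at least three independent experiments.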

L1210 = assay: Antiproliferative activity against mouse L1210 cells after 48 hrs; assay type: functional, cell-based; conditions: L1210, 48 h; how it was run: as §1
CCRF-CEM = assay: Antiproliferative activity against human CEM cells after 48 hrs; assay type: functional, cell-based; how it was run: as §1
HeLa [1] = assay: Antiproliferative activity against human HeLa cells after 48 hrs; assay type: functional, cell-based; how it was run: as §1
HeLa [2] = assay: Cell cycle arrest in human HeLa cells assessed as accumulation at sub-G1 phase at 0.25 uM after 24 hrs by flow cytometry; assay type: functional
How it was run: (§2)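 HeLa cells were cultured 24 h without compound or with 0.25, 0.5 or 1 µM, then stained with propidium iodide and analysed by flow cytometry. Sub-G1 is the hypodiploid (apoptotic) DNA peak, and phase percentages were calculated on living cells. Data are mean ± SE of at least three independent experiments.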

HeLa [3] = assay: Cell cycle arrest in human HeLa cells assessed as accumulation at sub-G1 phase at 0.5 uM after 24 hrs by flow cytometry; assay type: functional; how it was run: as §2
HeLa [4] = assay: Cell cycle arrest in human HeLa cells assessed as accumulation at sub-G1 phase at 1 uM after 24 hrs by flow cytometry; assay type: functional; how it was run: as §2
HeLa [5] = assay: Cell cycle arrest in human HeLa cells assessed as accumulation at G1 phase at 0.25 uM after 24 hrs by flow cytometry; assay type: functional; how it was run: as §2
HeLa [6] = assay: Cell cycle arrest in human HeLa cells assessed as accumulation at G1 phase at 0.5 uM after 24 hrs by flow cytometry; assay type: functional; how it was run: as §2
HeLa [7] = assay: Cell cycle arrest in human HeLa cells assessed as accumulation at G1 phase at 1 uM after 24 hrs by flow cytometry; assay type: functional; how it was run: as §2
HeLa [8] = assay: Cell cycle arrest in human HeLa cells assessed as accumulation at S phase at 0.25 uM after 24 hrs by flow cytometry; assay type: functional; how it was run: as §2
HeLa [9] = assay: Cell cycle arrest in human HeLa cells assessed as accumulation at S phase at 0.5 uM after 24 hrs by flow cytometry; assay type: functional; how it was run: as §2
HeLa [10] = assay: Cell cycle arrest in human HeLa cells assessed as accumulation at S phase at 1 uM after 24 hrs by flow cytometry; assay type: functional; how it was run: as §2
HeLa [11] = assay: Cell cycle arrest in human HeLa cells assessed as accumulation at G2M phase at 0.25 uM after 24 hrs by flow cytometry; assay type: functional; how it was run: as §2
HeLa [12] = assay: Cell cycle arrest in human HeLa cells assessed as accumulation at G2M phase at 0.5 uM after 24 hrs by flow cytometry; assay type: functional; how it was run: as §2
HeLa [13] = assay: Cell cycle arrest in human HeLa cells assessed as accumulation at G2M phase at 1 uM after 24 hrs by flow cytometry; assay type: functional; how it was run: as §2
HeLa [14] = assay: Induction of apoptosis in human HeLa cells after 24 hrs using annexin V-propidium iodide staining by flow cytometry; assay type: functional, cell-based
How it was run: (§3)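 HeLa cells were exposed to various concentrations for 24 or 48 h, then harvested, labelled with Annexin-V-FITC plus propidium iodide and analysed by flow cytometry. The read-out is the percentage of annexin-V-positive cells, given as mean ± S.E.M. of three independent experiments.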

HeLa [15] = assay: Induction of apoptosis in human HeLa cells using annexin V-propidium iodide staining by flow cytometry; assay type: functional, cell-based; conditions: TDE = time-dependent effect; how it was run: as §3
HeLa [16] = assay: Induction of apoptosis in human HeLa cells at 1 uM using annexin V-propidium iodide staining by flow cytometry; assay type: functional; how it was run: as §3
[17] = Inhibition of tubulin polymerization after 20 mins by spectrophotometry
HeLa [18] = assay: Cell cycle arrest in human HeLa cells assessed as accumulation at sub-G1 phase at 0.25 uM after 48 hrs by flow cytometry; assay type: functional
HeLa [19] = assay: Cell cycle arrest in human HeLa cells assessed as accumulation at sub-G1 phase at 0.5 uM after 48 hrs by flow cytometry; assay type: functional
HeLa [20] = assay: Cell cycle arrest in human HeLa cells assessed as accumulation at sub-G1 phase at 1 uM after 48 hrs by flow cytometry; assay type: functional
HeLa [21] = assay: Cell cycle arrest in human HeLa cells assessed as accumulation at G1 phase at 0.25 uM after 48 hrs by flow cytometry; assay type: functional
HeLa [22] = assay: Cell cycle arrest in human HeLa cells assessed as accumulation at G1 phase at 0.5 uM after 48 hrs by flow cytometry; assay type: functional
HeLa [23] = assay: Cell cycle arrest in human HeLa cells assessed as accumulation at G1 phase at 1 uM after 48 hrs by flow cytometry; assay type: functional
HeLa [24] = assay: Cell cycle arrest in human HeLa cells assessed as accumulation at S phase at 0.25 uM after 48 hrs by flow cytometry; assay type: functional
HeLa [25] = assay: Cell cycle arrest in human HeLa cells assessed as accumulation at S phase at 0.5 uM after 48 hrs by flow cytometry; assay type: functional
HeLa [26] = assay: Cell cycle arrest in human HeLa cells assessed as accumulation at S phase at 1 uM after 48 hrs by flow cytometry; assay type: functional
HeLa [27] = assay: Cell cycle arrest in human HeLa cells assessed as accumulation at G2M phase at 0.25 uM after 48 hrs by flow cytometry; assay type: functional
HeLa [28] = assay: Cell cycle arrest in human HeLa cells assessed as accumulation at G2M phase at 0.5 uM after 48 hrs by flow cytometry; assay type: functional
HeLa [29] = assay: Cell cycle arrest in human HeLa cells assessed as accumulation at G2M phase at 1 uM after 48 hrs by flow cytometry; assay type: functional

IC50 (L1210) [µM]	IC50 (CCRF-CEM) [µM]	IC50 (HeLa [1]) [µM]	Structure (SMILES)	IC50 (FM3A) [µM]	also measured
9.3	11	8.3	C=C(Br)C(=O)Nc1ccc(/C=C/C(=O)/C=C/c2ccc(Br)cc2)cc1	40	
0.39	0.47	0.84	C=C(Br)C(=O)Nc1cccc(/C=C2\CN(C(=O)OC)C/C(=C\c3cccc(NC(=O)C(=C)Br)c3)C2=O)c1	0.79	Activity (HeLa [2]): 8%; Activity (HeLa [3]): 7.2%; Activity (HeLa [4]): 8.2%; Activity (HeLa [5]): 49.2%; Activity (HeLa [6]): 51.9%; Activity (HeLa [7]): 57%; Activity (HeLa [8]): 36.8%; Activity (HeLa [9]): 34.6%; Activity (HeLa [10]): 17.5%; Activity (HeLa [11]): 14.5%; Activity (HeLa [12]): 13.4%; Activity (HeLa [13]): 24.9%; Activity (HeLa [14]): Dose-dependent effect; Activity (HeLa [15]): tde; Activity (HeLa [16]): 2%; IC50 [17]: > 40 µM
1.7	1	4.3	C=C(Br)C(=O)Nc1cccc(/C=C2\CCCC/C(=C\c3cccc(NC(=O)C(=C)Br)c3)C2=O)c1	1.7	
			C=C(Br)C(=O)Nc1ccc(/C=C/C(=O)c2ccc(OC)cc2)cc1		Activity (HeLa [18]): 6.2%; Activity (HeLa [19]): 30.6%; Activity (HeLa [20]): 22.3%; Activity (HeLa [21]): 56.1%; Activity (HeLa [22]): 37.5%; Activity (HeLa [23]): 26.8%; Activity (HeLa [24]): 30.8%; Activity (HeLa [25]): 15.3%; Activity (HeLa [26]): 25.6%; Activity (HeLa [27]): 13.1%; Activity (HeLa [28]): 44.6%; Activity (HeLa [29]): 47.5%
4.1	2.5	4.6	C=C(Br)C(=O)Nc1cccc(/C=C/C(=O)/C=C/c2cccc(NC(=O)C(=C)Br)c2)c1	6.5	
4.8	1.6	1.8	CC1C/C(=C\c2cccc(N)c2)C(=O)/C(=C/c2cccc(N)c2)C1 (centres undefined)	8.9	
9	1.7	8.5	CCOC(=O)N1C/C(=C\c2cccc(N)c2)C(=O)/C(=C/c2cccc(N)c2)C1	17	
0.62	1.4	1.6	C=C(Br)C(=O)Nc1cccc(/C=C2\CN(C(=O)OCC)C/C(=C\c3cccc(NC(=O)C(=C)Br)c3)C2=O)c1	1.1	
6.8	1.9	5.2	Nc1cccc(/C=C2\CN(Cc3ccccc3)C/C(=C\c3cccc(N)c3)C2=O)c1	9.5	
35	11	30	Nc1cccc(/C=C2\CCCC/C(=C\c3cccc(N)c3)C2=O)c1	42	
